Test results reported in ChEMBL document CHEMBL5316271, “Microtubule-Stabilizing 1,2,4-Triazolo[1,5-a]pyrimidines as Candidate Therapeutics for Neurodegenerative Disease: Matched Molecular Pair Analyses and Computational Studies Reveal New Structure-Activity Insights” (J Med Chem, 2023).
One block for each molecule: values may come before it. Calls of active or inactive are those of the source. The calls are words filed in the database; no cut-off is given here.

How the values were obtained:
Primary cortical neuron [1] = test: Induction of microtubule stabilization in mouse Primary cortical neuron cells assessed as prevention of okadaic acid induced microtubule collapse by measuring cellular acetylated alpha-tubulin level at 10 uM incubated for 8 hrs by ELISA; assay type: cell-based
In short: (§1)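 Embryonic dissociated cortical neurons (mouse or rat) plated 3 × 10^5/well on poly-D-lysine, grown 10 days, then treated 8 h with 15 nM okadaic acid plus compound or vehicle (0.25% DMSO). Homogenate AcTub measured by ELISA; one-way ANOVA versus vehicle without okadaic acid.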

Tubulin (Homo sapiens) [2] = molecular target: T1, Tubulin (Homo sapiens) (UniProt P68371+Q9H4B7+P0DPH7+P68366+Q13509+Q71U36+P04350+Q3ZCM7+P07437+P68363+Q9BQE3+Q6PEY2+Q13885+Q9BVA1+Q9BUF5); test: Induction of microtubule stabilization in human HEK293-A cells assessed as fold change as increase in cellular acetylated alpha-tubulin level at 1 uM incubated for 4 hrs by ELISA relative to control; assay type: cell-based
In short: (§2)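 QBI293 cells (2 × 10^5/well) plated overnight, then fresh medium with compound (from 4–20 mM DMSO stocks) or vehicle (0.25–0.3% DMSO) for 4 h. Whole-cell extracts normalized by BCA protein; AcTub and total α-tubulin quantified by ELISA, as fold-change versus DMSO cells; one-way ANOVA.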

Tubulin (Homo sapiens) [3] = molecular target: T1, Tubulin (Homo sapiens); test: Induction of microtubule stabilization in human HEK293-A cells assessed as fold change as increase in cellular acetylated alpha-tubulin level at 10 uM incubated for 4 hrs by ELISA relative to control; assay type: cell-based; in short: as §2
Tubulin (Homo sapiens) [4] = molecular target: T1, Tubulin (Homo sapiens); test: Induction of microtubule stabilization in human HEK293-A cells assessed as fold change in total alpha-tubulin level reduction at 1 uM incubated for 4 hrs by ELISA relative to control; assay type: cell-based; in short: as §2
Tubulin (Homo sapiens) [5] = molecular target: T1, Tubulin (Homo sapiens); test: Induction of microtubule stabilization in human HEK293-A cells assessed as fold change in total alpha-tubulin level reduction at 10 uM incubated for 4 hrs by ELISA relative to control; assay type: cell-based; in short: as §2
Tubulin (Homo sapiens) [6] = molecular target: T1, Tubulin (Homo sapiens); test: Induction of microtubule stabilization in human HEK293-A cells assessed as fold change in cellular acetylated alpha-tubulin level at 1 uM incubated for 4 hrs by ELISA relative to cevipabulin; assay type: cell-based
In short: (§3)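 QBI293 cells (2 × 10^5/well) treated 4 h with compound or DMSO vehicle; AcTub in whole-cell extracts measured by ELISA with BCA protein normalization. Fold-change in AcTub relative to DMSO then expressed against change produced by positive-control reference compound at 100 nM run alongside, to correct day-to-day responsiveness.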

Tubulin (Homo sapiens) [7] = molecular target: T1, Tubulin (Homo sapiens); test: Induction of microtubule stabilization in human HEK293-A cells assessed as fold change in cellular acetylated alpha-tubulin level at 10 uM incubated for 4 hrs by ELISA relative to cevipabulin; assay type: cell-based; in short: as §3
Primary cortical neuron [8] = test: Induction of microtubule stabilization in rat Primary cortical neuron cells assessed as prevention of okadaic acid induced microtubule collapse by measuring cellular acetylated alpha-tubulin level at 1 uM incubated for 8 hrs by ELISA; assay type: cell-based; in short: as §1
Mus musculus = test: Binding affinity to microtubule in CD-1 mouse brain assessed as increase in de-tyrosinated alpha-tubulin level at 1 mg/kg, ip qd for 2 days […]; assay type: organism-based; details: time 2.0 day
In short: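 CD-1 mice (n = 4 per group) got two i.p. doses 1 mg/kg, about 24 h apart, from DMSO stock diluted into 30% Kolliphor EL in PBS pH 7.4; vehicle controls. Cortex and hippocampus taken 4 h after second dose, homogenized in RIPA with protease inhibitors, PMSF, 3 μM trichostatin A; equal protein western blot for Glu-tubulin, α-tubulin, GAPDH; infrared imaging; GluTub/α-Tub ratio versus vehicle.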

Compound: C[C@@H](Nc1c(-c2c(F)cc(C#CCCCO)cc2F)c(Cl)nc2ncnn12)C(C)(C)C
- Activity (Primary cortical neuron [1]): Active

- fold change (FC) (Tubulin (Homo sapiens) [2]): 3.65
- fold change (FC) (Tubulin (Homo sapiens) [3]): 7.43
- fold change (FC) (Tubulin (Homo sapiens) [4]): 1.12
- fold change (FC) (Tubulin (Homo sapiens) [5]): 1.38
- fold change (FC) (Tubulin (Homo sapiens) [6]): 0.54
- fold change (FC) (Tubulin (Homo sapiens) [7]): 1.11
Compound: CO[C@H]1C[C@H]2CC[C@@H](C1)N2c1c(-c2ccc(F)cc2F)c(Cl)nc2ncnn12

Compound: CC(C)[C@@H](Nc1c(-c2c(F)cc(F)cc2F)c(Cl)nc2ncnn12)C(F)(F)F
- Activity (Primary cortical neuron [8]): inactive

- fold change (FC) (Tubulin (Homo sapiens) [7]): 0.33
Compound: C[C@@H](Nc1c(-c2c(F)cc(F)cc2F)c(Cl)nc2ncnn12)C1(C)N=N1

- fold change (FC) (Tubulin (Homo sapiens) [4]): 1.11
Compound: C[C@@H](Nc1c(-c2c(F)cc(F)cc2F)c(Cl)nc2ncnn12)C1CC1

Compound: CC(C)[C@@H](C)Nc1c(-c2c(F)cc(C#CCCCO)cc2F)c(Cl)nc2ncnn12
- Activity (Primary cortical neuron [1]): Active

Compound: C[C@@H](Nc1c(-c2c(F)cc(C#CCCO)cc2F)c(Cl)nc2ncnn12)C(C)(C)C
- Activity (Primary cortical neuron [1]): Active
- Activity (Mus musculus): Active

Compound: C[C@@H](Nc1c(-c2c(F)cc(C#CCCN(C)C)cc2F)c(Cl)nc2ncnn12)C(C)(C)C
- Activity (Primary cortical neuron [1]): Active
- Activity (Mus musculus): Active

Compound: C[C@@H](Nc1c(-c2c(F)cc(OCCCO)cc2F)c(Cl)nc2ncnn12)C(C)(C)C
- Activity (Primary cortical neuron [1]): inactive

Compound: C[C@@H](Nc1c(-c2c(F)cc(OCCCN(C)C)cc2F)c(Cl)nc2ncnn12)C(C)(C)C
- Activity (Primary cortical neuron [1]): Active

Compound: CC(C)[C@H](Nc1c(-c2c(F)cc(F)cc2F)c(Cl)nc2ncnn12)C(F)(F)F
- Activity (Primary cortical neuron [8]): inactive

Compound: CC(C)[C@@H](C)Nc1c(-c2c(F)cc(F)cc2F)c(Cl)nc2ncnn12
- Activity (Primary cortical neuron [8]): Active
- Activity (Primary cortical neuron [1]): Active

Compound: C[C@@H](Nc1c(-c2c(F)cc(C#N)cc2F)c(Cl)nc2ncnn12)C(C)(C)C
- Activity (Mus musculus): Active

Compound: CC(C)[C@@H](C)Nc1c(-c2c(F)cc(C#CCCO)cc2F)c(Cl)nc2ncnn12
- Activity (Primary cortical neuron [1]): Active
